The source made the active and inactive calls. The calls are words filed in the database; no cut-off is given here.
Assays:
[1] = species: Rattus norvegicus; test: Channel opening activity at KATP channel in Wistar rat pancreatic islets assessed as glucose-induced residual insulin secretion at 10 uM after 90 mins by radioimmunology
Procedure, shortened: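 Islets from adult fed rats, groups of 10, preincubated 30 min at 37 °C in bicarbonate salt medium with 2.8 mM glucose, 0.5% dialyzed albumin, O2/CO2 gassed. Then incubated 90 min at 37 °C with 16.7 mM glucose plus drug. Insulin by radioimmunoassay against rat insulin standard; expressed as % of drug-free 16.7 mM glucose control; mean ± SEM (n).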

[2] = Channel opening activity at KATP channel in Wistar rat endothelium-denuded aortic ring assessed as relaxation of KCl-induced contraction; assay type: tissue-based; details: Aorta
Procedure, shortened: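 Thoracic aortic rings (3–4 mm, endothelium-free) from adult fed rats, 37 °C, O2/CO2 95/5 gassed; isometric tension. After 60 min equilibration, contracted with 30 mM KCl; once stable, drug added cumulatively to maximal relaxation or 300 µM. Relaxation as % of KCl contraction; EC50 (50% inhibition of plateau) from dose–response curves; mean ± SEM (n).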

[3] = species: Rattus norvegicus; test: Channel opening activity at KATP channel in Wistar rat pancreatic islets assessed as glucose-induced residual insulin secretion at 1 uM after 90 mins by radioimmunology
[4] = species: Rattus norvegicus; test: Channel opening activity at KATP channel in Wistar rat pancreatic islets assessed as increase in rubidium outflow at 10 uM by scintillation counting
Procedure, shortened: (§1)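 Groups of 100 islets from adult fed rats loaded 60 min at 37 °C with 86Rb in bicarbonate medium with 16.7 mM glucose and 0.5% albumin, washed three times, then perifused at 1.0 mL/min. Effluent collected in 1-min fractions from min 31 to 90, counted by scintillation along with final islet content. Output as fractional outflow rate (% of islet content per min). Glibenclamide 10 µM used as KATP blocker.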

[5] = species: Rattus norvegicus; test: Channel opening activity at KATP channel in Wistar rat pancreatic islets assessed as increase in rubidium outflow at 10 uM by scintillation counting in presence of glibenclamide; procedure, shortened: as §1

Work on `CC1(C)CC(NC(=S)Nc2cccc(C#N)c2)c2cc(F)ccc2O1` (stereo unspecified) yielded an Activity [1] of 16.1%, an EC50 [2] of 2600 nM and an Activity [3] of 80%.
For `CS/C(=N\c1ccc(Cl)cc1)NC1CC(C)(C)Oc2ccc(Br)cc21` (stereo unspecified), the Activity [1] was 40.8%, the EC50 [2] was > 10000 nM and the Activity [3] was 89.4%.
For `CC1(C)CC(NC(=S)Nc2ccc([N+](=O)[O-])cc2)c2cc(Cl)ccc2O1` (stereo unspecified), the Activity [1] was 10.3%, the EC50 [2] was > 10000 nM and the Activity [3] was 67.3%.
With `CC1(C)CC(NC(=S)Nc2cccc(C#N)c2)c2cc(Br)ccc2O1` (stereo unspecified) the Activity [1] was 14.2%, the EC50 [2] was 640 nM and the Activity [3] was 65.5%.
`CC1(C)CC(NC(=S)Nc2cccnc2)c2cc(Cl)ccc2O1` (stereo unspecified) gave an Activity [1] of 50.2% and an EC50 [2] of 2800 nM.
Work on `CC1(C)CC(N/C(=N/C#N)Nc2cccc(C#N)c2)c2cc(Br)ccc2O1` (stereo unspecified) yielded an Activity [1] of 45.3%, an EC50 [2] of 5200 nM and an Activity [3] of 90.5%.
In the case of `CC1(C)CC(NC(=S)Nc2cccc([N+](=O)[O-])c2)c2cc(Cl)ccc2O1` (stereo unspecified), the Activity [1] is reported as 14.4%, the EC50 [2] is reported as > 3000 nM and the Activity [3] is reported as 64.3%.
In the case of `CC1(C)CC(NC(=S)Nc2ccsc2)c2cc(Cl)ccc2O1` (stereo unspecified), the Activity [1] is reported as 51.9% and the EC50 [2] is reported as > 3000 nM.
In the case of `CC1(C)CC(NC(=S)Nc2cccnc2)c2cc(F)ccc2O1` (stereo unspecified), the Activity [1] is reported as 62.1% and the EC50 [2] is reported as 6600 nM.
With `CC1(C)CC(NC(=S)Nc2ccc(C#N)cc2)c2cc(F)ccc2O1` (stereo unspecified) the Activity [1] was 12%, the EC50 [2] was > 3000 nM and the Activity [3] was 64.7%.
Work on `CC(N/C(=N\C#N)Nc1ccncc1)C(C)(C)C` (racemic) [PINACIDIL ANHYDROUS] yielded an EC50 [2] of 350 nM.
In the case of `CC1(C)CC(NC(=S)Nc2ccc(C#N)cc2)c2cc(Br)ccc2O1` (stereo unspecified), the Activity [1] is reported as 11.7%, the EC50 [2] is reported as > 10000 nM and the Activity [3] is reported as 57.5%.
With `CC1(C)CC(NC(=S)Nc2ccsc2)c2cc(Br)ccc2O1` (stereo unspecified) the Activity [1] was 44% and the EC50 [2] was > 10000 nM.
For `CC1(C)CC(N/C(=N/C#N)Nc2ccc(Cl)cc2)c2cc(Br)ccc2O1` (stereo unspecified), the Activity [1] was 42.7%, the EC50 [2] was 11400 nM and the Activity [3] was 95.8%.
For `CC1(C)CC(NC(=S)Nc2ccc(C#N)cc2)c2cc(Cl)ccc2O1` (stereo unspecified), the Activity [1] was 10.6%, the EC50 [2] was > 10000 nM and the Activity [3] was 47.8%.
For `CC1(C)CC(NC(=S)Nc2cccc([N+](=O)[O-])c2)c2cc(Br)ccc2O1` (stereo unspecified), the Activity [1] was 13.5%, the EC50 [2] was > 10000 nM and the Activity [3] was 64.3%.
With `CC1(C)CC(NC(=S)Nc2ccc([N+](=O)[O-])cc2)c2cc(Br)ccc2O1` (stereo unspecified) the Activity [1] was 13.5%, the Activity [4] was “Active” and the Activity [5] was “inactive”. The EC50 [2] was > 10000 nM and the Activity [3] was 61.3%.
`CC1(C)Oc2ccc(C#N)cc2C(N2CCCC2=O)C1O` (racemic) [CROMAKALIM] showed an Activity [1] of 94.4%, an EC50 [2] of 130 nM and an Activity [3] of 95.3%.
With `CC1=Nc2ccc(Cl)cc2S(=O)(=O)N1` the Activity [1] was 73.9% and the Activity [3] was 87.5%.
For `CS/C(=N\c1cccc(C#N)c1)NC1CC(C)(C)Oc2ccc(Br)cc21` (stereo unspecified), the Activity [1] was 37.7%, the EC50 [2] was > 30000 nM and the Activity [3] was 93.7%.
Work on `CC1(C)CC(NC(=S)Nc2cccnc2)c2cc(Br)ccc2O1` (stereo unspecified) yielded an Activity [1] of 44.3% and an EC50 [2] of 3700 nM.
With `CC1(C)CC(NC(=S)Nc2cccc(C#N)c2)c2cc(Cl)ccc2O1` (stereo unspecified) the Activity [1] was 15.8%, the EC50 [2] was 600 nM and the Activity [3] was 66.2%.
With `CC1(C)CC(NC(=S)Nc2ccc([N+](=O)[O-])cc2)c2cc(F)ccc2O1` (stereo unspecified) the Activity [1] was 10.7%, the EC50 [2] was > 3000 nM and the Activity [3] was 74.3%.
For `CC1(C)CC(NC(=S)Nc2cccc([N+](=O)[O-])c2)c2cc(F)ccc2O1` (stereo unspecified), the Activity [1] was 11.5%, the EC50 [2] was > 3000 nM and the Activity [3] was 76.1%.

Reference: ChEMBL document CHEMBL1152669, “New R/S-3,4-dihydro-2,2-dimethyl-2H-1-benzopyrans as K(ATP) channel openers: modulation of the 4-position” (Bioorg Med Chem, 2009)
